Screening data from PubChem BioAssay.
hERG protect: hERG (human) protection from proarrhythmic block | Q12809 | 0.51% of 310,000 active | CHO-hERG, FluxOR thallium flux, dofetilide IC70 present | AID 1511 | activation (rescue from dofetilide block), less the hit threshold, % at 10 µM;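 active = activation above the mean of controls blocked by dofetilide plus 5 SD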;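 also: thallium influx through hERG after potassium depolarization seen as dye fluorescence rise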
KCNQ1 pot: potentiates or activates the human KCNQ1 potassium channel | P51787 | 0.35% of 310,000 active | CHO-K1 KCNQ1, thallium flux FluxOR fluorescence; active compounds read high | B-score at 10 µM;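 active = fluorescence ratio B-score, a plate-corrected score, at least three library SD, with initial intensity B-score within 5 SD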
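Medium – assay buffer, equal DMSO in all wells · Material – CHO-K1 cell line with stable KCNQ1 potassium channel expression · Signal – kinetic FluxOR thallium fluorescence, 10-s 1-Hz baseline, 110-s post-stimulus read · Compound – single concentration per compound, DMSO matched to controls · Schedule – 37 °C overnight plating, 90-min dark dye load, 20-min compound pretreatment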
Kir21 inh: inhibitors of mouse Kir2.1 inward-rectifier potassium channel. P35561. B-score at 10 µM. 0.85% of 310,000 active. HEK293-Kir2.1, FluxOR thallium flux fluorescence; active compounds read low;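 active = fluorescence ratio B-score at or below minus 3 SD of library scores, with starting-brightness B-score within 2 SD, cut at about -4.2 in these data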;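 also: channel flux triggered by added potassium and thallium sulfate stimulus; B-score of peak minus minimum fluorescence over baseline after thallium stimulus; more negative B-score means stronger Kir2.1 block with less thallium influx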
Target sequence (P35561 whole entry, looked up): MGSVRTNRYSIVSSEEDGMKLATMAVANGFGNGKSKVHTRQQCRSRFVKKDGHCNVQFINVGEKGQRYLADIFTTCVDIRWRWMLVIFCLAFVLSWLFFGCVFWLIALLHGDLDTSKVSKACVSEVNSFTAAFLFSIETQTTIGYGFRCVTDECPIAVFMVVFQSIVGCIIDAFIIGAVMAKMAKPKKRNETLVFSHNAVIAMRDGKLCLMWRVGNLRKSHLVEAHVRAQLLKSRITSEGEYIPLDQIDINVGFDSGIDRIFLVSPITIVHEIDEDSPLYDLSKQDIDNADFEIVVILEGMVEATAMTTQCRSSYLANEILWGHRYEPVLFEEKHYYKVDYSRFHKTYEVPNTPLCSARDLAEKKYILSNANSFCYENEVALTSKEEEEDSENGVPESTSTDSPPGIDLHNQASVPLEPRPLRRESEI
KCNQ1 block: blocks the human KCNQ1 potassium channel | P51787 | CHO-K1 KCNQ1, FluxOR thallium flux fluorescence; active compounds read high | B-score at 10 µM | 1.3% of 310,000 active | AID 2642;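 active = compounds whose thallium flux B-score, printed positive for inhibition, exceeds three library SD while starting fluorescence stays within three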;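 also: channel opened by potassium depolarization with thallium stimulus after 20 min compound exposure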
KCNK3 block: human KCNK3 channel inhibition, primary screen; AID 602410; B-score at 10 µM; 0.84% of 340,000 active; CHO-KCNK3 thallium flux, FluxOR fluorescence; active compounds read low;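 active = B-score under library mean minus 4 SD, starting fluorescence ratio at most library mean plus 5 SD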;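 also: more negative B-score means stronger inhibition of thallium flux through KCNK3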
KCNK9 block: human KCNK9 channel inhibition | B-score at 10 µM | AID 488922 | 1.2% of 310,000 active | HEK293 KCNK9, FluxOR thallium flux fluorescence; active compounds read low;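 active = ratio B-score over 3 SD below the library mean, with starting fluorescence within 5 SD of its mean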;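 also: negative B-score means less thallium flux so channel inhibition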
* hit, by the source's call; i = inactive; . = no result shown. The list is not random: actives were taken first. Their share in the collection is about 3.8%.

SMILES | hERG protect | KCNQ1 pot | Kir21 inh | KCNQ1 block | KCNK3 block | KCNK9 block
COc1ccc(N/C(C)=C/C(=O)c2ccccc2)cc1 | -2 | i | 1.1 | i | i | i
Cc1cc(Br)ccc1OCCNCc1ccccc1 | -8 | i | -10* | i | i | i
O=S(=O)([N-]c1nc2ccccc2nc1-[n+]1ccc(CCCc2ccccc2)cc1)c1cccs1 | -11 | i | -0.42 | i | i | -6.8*
CCC(C)Nc1ccc(NC(C)CC)cc1 (stereo not drawn) | . | . | . | . | -8.9* | .
CCCc1nnc(NC(=O)COC(=O)c2cc(C)nc3ccccc23)s1 | -9 | i | 0.54 | i | i | i
CCOc1ccc(S(=O)(=O)N2CCCC(C(=O)NCc3cccnc3)C2)cc1 (stereo not drawn) | -14 | i | -0.23 | i | i | i
Cc1ccc(-c2ccc3c(c2)S(=O)(=O)c2ccccc2C3=O)cc1 | -4 | i | 1.5 | i | . | i
CCCCc1c(C)nc2ccc(C)cc2c1SCCC(=O)O | -9 | i | -0.55 | i | i | i
CCCCn1c(-c2csc(C(C)C)c2)n[nH]c1=S | 5.0* | i | -1.9 | i | i | i
Cc1cc(C)cc(C(=O)NCC(=O)N2CCN(C(c3ccccc3)c3ccccc3)CC2)c1 | -17 | i | 0.67 | 6* | i | i
C=C(C)COc1ccc(-c2[nH]ncc2Oc2ccccc2OCC)c(O)c1 | -14 | i | 1.3 | i | i | i
CCOC(=O)C1(CCc2ccccc2)CCN(Cc2ccc(OC)cc2)CC1 | -24 | i | -5.2* | i | i | i
Cc1ccc2c(=O)c(C(=O)NCc3cccs3)c[nH]c2c1 | 4.8* | i | -0.41 | i | i | i
Cn1c(C(=O)N2CCCC(C(=O)NCCN3CCOCC3)C2)cc2sccc21 (stereo not drawn) | 7.3* | i | 0.21 | i | i | i
COC(=O)c1[nH]c2ccc(C)cc2c1NS(=O)(=O)c1ccc(F)cc1 | -14 | i | -5.3* | i | i | i
Cc1nn(C)cc1/C=C/C(=O)c1ccc(O)cc1 | 6.2* | i | 0.35 | i | i | i
N#C/C=C(/N)c1ccc(Br)cc1 | -10 | i | 0.65 | i | i | i
Cc1cccc(C(=O)CC(=O)c2cc(Cl)ccc2O)c1 | 8.8* | i | -0.19 | i | i | i
C=CCn1c(O)c(N=NC(=S)Nc2ccc(OC)c(Cl)c2)c2ccccc21 | 5 | i | -3.8 | i | i | i
Cc1nc(SCC(=O)N2c3ccccc3NC(=O)CC2C)c2c(C)c(C)sc2n1 (stereo not drawn) | . | . | . | . | i | .
O=C(NNC(=O)c1ccccc1O)c1ccc(NS(=O)(=O)c2ccc(F)c(F)c2)cc1 | -29 | i | -0.98 | 6* | i | i
C=CCNC(=S)NNC(=O)c1ccc([N+](=O)[O-])cc1 | 0 | i | -0.56 | i | i | i
CCCN(C(=O)c1cn(-c2ccccc2)nc1-c1ccc(OC)cc1)C1CCS(=O)(=O)C1 (stereo not drawn) | -1 | 8* | 1.2 | i | i | i
Cc1ccc(-c2nc(NCc3ccco3)c3ccccc3n2)cc1 | -18 | i | 0.27 | i | i | -6.6*
Cc1ccccc1NC(=O)C(=O)Nc1ccccc1C | -1 | i | -0.66 | i | i | i
SMILES | hERG protect | KCNQ1 pot | Kir21 inh | KCNQ1 block | KCNK3 block | KCNK9 block
CO/N=C/c1ccc(N2CCN(C(=O)c3ccc(Cl)cc3Cl)CC2)c([N+](=O)[O-])c1 | -20 | i | 1.5 | 7* | i | i
COC(=O)C1=C(C)NC(C)=C(C(=O)OC)C1c1ccccn1 | -13 | i | 1.2 | i | i | i
N#Cc1cn(CCOc2ccccc2F)c2ccccc12 | -12 | i | -1.2 | i | i | -7.5*
CC(Oc1ccc(Br)cc1)C(=O)Nc1ccc(S(=O)(=O)Nc2nccs2)cc1 (stereo not drawn) | -14 | i | -0.82 | i | i | i
O=C(Nc1ccc(Cl)cc1)Nc1nnc(SCc2ccccc2)s1 | -10 | i | 0.26 | 6* | i | i
O=C(COc1ccccc1)N1CCN(S(=O)(=O)c2cccs2)CC1 | -2 | 9* | 1.2 | i | i | i
